# Results: PubChem BioAssay AID1899 (The Scripps Research Institute Molecular Screening Center, 2009)
# About 1,000 (0.33%) of roughly 300,000 compounds were called active.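 Rule for the calls: active = inhibition above the mean of all tested compounds plus 3 SD, set per screening campaign (cut at about 45% in these data); inactive = the rest.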 Many of the other results were omitted from the sample, so actives are more common in it than they were.
# System: HCV core protein (residues 1-106) dimerization
# Assay: blockers of core106 self-association – biochemical, TR-FRET, high-throughput, primary screen (AID 1899)
# Conditions: TR-FRET GST/Flag-core106 dimerization, 1536-well; at 5 µM; stronger effect = higher value
# Procedure, shortened: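 System: GST/Flag-tagged HCV core106 proteins. Incubation: compound-protein-antibody incubation 4 h at 22.5 °C. Technique: HTRF with 340 nm excitation, 617/671 nm emission. Medium: KF-containing HEPES buffer, pH 7.45, DTT, CHAPS, BSA. Read-out: inhibition (%) from 671 over 617 nm ratio. Also added: Eu(K)-anti-GST 90 ng/mL plus XL665-anti-Flag 1 µg/mL.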
row,Compound,inhibition
1,Nc1nonc1-n1nnc(C(=O)N/N=C/C2CCCCC2)c1-c1ccccc1,-6.4% (inactive)
2,CC(C)c1ccc(N2CC(C(=O)Nc3nccs3)CC2=O)cc1 (stereo not drawn),3.92% (inactive)
3,C=CCOC(=O)C1=C(C)OC(N)=C(C#N)C1c1ccc(F)cc1 (stereo not drawn),-4.37% (inactive)
4,CCN(CC(=O)NC1CCS(=O)(=O)C1)c1nc(-c2cccnc2)nc2ccccc12 (stereo not drawn),-0.09% (inactive)
5,O=C(c1ccccc1)N1CCN(C(=O)c2cc3nc(-c4ccccc4)cc(C(F)(F)F)n3n2)CC1,-5.71% (inactive)
6,Cn1cccc1C(=O)NC(=O)COC(=O)Cc1coc2ccc3ccccc3c12,60.3% (active)
7,CN(C(=O)CC1C(=O)NCCN1Cc1ccc(F)cc1Cl)C1CCCCC1 (stereo not drawn),-6.47% (inactive)
8,COc1cc(/C=N/NC(=O)c2cc(C)n(-c3ccc(F)cc3)c2C)cc(OC)c1O,4.09% (inactive)
9,COC(=O)CCCC1=CC2=CC(=O)C(C)(OC(=O)c3cccs3)C(=O)C2=CN1CC(C)C (stereo not drawn),11.6% (inactive)
10,O=C(CN1CCN(S(=O)(=O)/C=C/c2ccccc2)CC1)NC(=O)NCc1ccco1,47.9% (active)
11,O=C(O)CSc1nccn1-c1cccc(Cl)c1,-3.31% (inactive)
12,O=c1[nH]c(SCc2ccccc2)nnc1-c1ccccc1,4.19% (inactive)
13,Cc1ccc(N2NC(=O)/C(=C/C=C/c3ccco3)C2=O)cc1C,13.5% (inactive)
14,Cc1cccc(C(=O)OC(C)C(=O)NC2CCCc3ccccc32)c1O (stereo not drawn),-6.15% (inactive)
15,Cc1ccc(NC(=O)c2c(NC(=O)CCC(=O)O)sc3c2CCCCC3)cc1,47.6% (active)
16,O=C(CSc1nnc(-c2ccc([N+](=O)[O-])cc2)o1)Nc1ccccn1,-13.9% (inactive)
17,Fc1ccc(-c2ccc(NCCN3CCOCC3)nn2)cc1,-9.05% (inactive)
18,COc1ccc(S(=O)(=O)N/N=C\c2ccc(OC)c(COc3ccc(C)cc3[N+](=O)[O-])c2)cc1,56% (active)
19,Cc1ccc(S(=O)Cc2ccc(C(=O)N3CCN(C4CCCCC4)CC3)o2)cc1 (stereo not drawn),2.42% (inactive)
20,CC(=O)c1ccc(S(=O)(=O)NC2CC(=O)N(c3ccc4c(c3)OCCO4)C2)cc1 (stereo not drawn),0.9% (inactive)
21,CCC(Cc1ccccc1)NS(=O)(=O)c1ccc2c(c1)NC(=O)CS2 (stereo not drawn),6.21% (inactive)
22,COc1cc(NC(=O)C2=CC(c3ccc(C)cc3)=NS(=O)(=O)N2C)cc(OC)c1OC,1.17% (inactive)
23,CCc1ccc(NC(=O)CN2C(=O)CSC2=O)cc1,-2.17% (inactive)
24,Cc1nn(CC(=O)N/N=C/c2ccc(F)cc2)c(C)c1[N+](=O)[O-],-5.44% (inactive)
25,O=C(NC1CCCCC1)C1CCCN(S(=O)(=O)c2ccc(Br)s2)C1 (stereo not drawn),3.6% (inactive)
26,C/C(=N\NC(=O)CC(C)C)c1c(C(F)(F)F)[nH]n(-c2nc3ccccc3s2)c1=O,-0.73% (inactive)
27,COc1ccc(/C=N/NC(=O)c2cc(-c3cccc(C)c3)nc3ccccc23)cc1O,4.37% (inactive)

row,Compound,inhibition
1,Cc1ccc(Cc2cnc(NC(=O)/C(C#N)=C/c3ccc(-c4cccc([N+](=O)[O-])c4)o3)s2)cc1,46.7% (active)
2,COc1ccc(S(=O)(=O)N2CCOC23CCN(S(=O)(=O)c2ccc([N+](=O)[O-])cc2)CC3)cc1,7.35% (inactive)
3,O=C1COc2ccc(NC(=O)N3CCN(c4ccc(F)cc4)CC3)cc2N1,-3.43% (inactive)
4,CC(C(=O)O)n1cnc2sc3c(c2c1=O)CCCC3 (stereo not drawn),0.01% (inactive)
5,CCOc1ccc(C(=O)Nc2ccncc2)cc1,-4.79% (inactive)
6,Cc1cc(/C=C2\SC(=O)N(C)C2=O)c(C)n1-c1cccc(C(=O)O)c1,8.51% (inactive)
7,O=C(c1cc(C(=O)N2CCN(c3ccc(F)cc3)CC2)cc([N+](=O)[O-])c1)N1CCN(c2ccc(F)cc2)CC1,19% (inactive)
8,Cc1nn(CC(=O)Nc2nc3ccccc3s2)c(C)c1[N+](=O)[O-],-2.22% (inactive)
9,CCOC(=O)N1CCN(Cc2nc3ccc([N+](=O)[O-])cc3c(=O)n2-c2cccc(OC)c2)CC1,0.84% (inactive)
10,Cc1cccc(C)c1NC(=O)CN1C(=O)C(C)Oc2ccccc21 (stereo not drawn),5.55% (inactive)
11,Cc1noc(/C=C/c2ccco2)c1S(=O)(=O)N1CCC(C(=O)N2CCc3ccccc32)CC1,66.4% (active)
12,CCn1cc(/C=C(\NC(=O)c2cc(OC)c(OC)c(OC)c2)C(=O)N2CCN(C)CC2)c2ccccc21,-12.2% (inactive)
13,CCC(C)Cn1c(O)cc2nn(-c3nc4ccccc4s3)c(=O)c-2c1C (stereo not drawn),55.2% (active)
14,O=C(C1CCCN(S(=O)(=O)c2ccccc2)C1)N1CCN(c2ccc(F)cc2)CC1 (stereo not drawn),-13.8% (inactive)
15,CC(C)NC(=O)NC(=O)COC(=O)c1ccc(NC(=O)CC#N)cc1,-2.82% (inactive)
16,Cc1ccc(S(=O)(=O)NCCC(=O)OCC(=O)N(C)c2ccccc2)cc1,-0.65% (inactive)
17,CCCCC1=CC2=CC(=O)C(C)(OC(=O)CC)C(=O)C2=CN1CCCOC(C)C (stereo not drawn),2.27% (inactive)
18,CCOC(=O)N1CCN(C(=O)CSc2nc(C)nc3c2c(=O)n(C)c(=O)n3C)CC1,-1.3% (inactive)
19,Cc1cc(C(=O)N/N=C/c2ccc(O)c([N+](=O)[O-])c2)c(C)n1-c1ccc(F)cc1,70.4% (active)
20,CCOc1ccc(NC(=O)c2ccc(NC(=O)COC(=O)c3ccc(NC(=O)CC#N)cc3)cc2)cc1,62.4% (active)
21,COCCNC(=O)Nc1ccc2nc(-c3ccco3)c(-c3ccco3)nc2c1,83.7% (active)
22,CCOc1ccc2c(c1)C(c1ccc(C)cc1)=NNC(c1ccc(C)cc1)=N2,6.95% (inactive)
23,COc1ccc(/C=N\NC(=O)c2sc(N)nc2C)cc1OC,1.3% (inactive)
24,Cc1ccc(S(=O)(=O)N2CCC(C(=O)NCC3CCCO3)CC2)cc1 (stereo not drawn),4.25% (inactive)
25,COc1ccc(/C=N/NS(=O)(=O)c2ccc(NC(C)=O)cc2)cc1,-3.63% (inactive)
26,CCCC(=O)Nc1ccc2c(c1)nc(CCNC(=O)c1ccco1)n2C,-7.25% (inactive)
